According to ChEMBL document CHEMBL3244071, “3-Phenyl-5-[2,2,2-trifluoro-1-hydroxy-1-(trifluoromethyl)ethyl]indole-2-carbonitrile, a potent inhibitor of prostaglandin synthetase and of platelet aggregation” (J Med Chem, 1979):

Columns and labels:
[1] = biological target: prostaglandin G/H synthase 1 (Bos taurus) (UniProt O62664); assay: Inhibition of prostaglandin synthetase (bovine) using arachidonic acid as substrate preincubated for 10 mins followed by substrate addition
[2] = system: Rattus norvegicus; assay: Inhibition of PGF2-alpha formation in ip dosed rat serum after 1 hr by radioimmunoassay; format: functional
Procedure, shortened: (§1)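 Male rats, about 200 g, five per group, dosed at various levels ip or orally by intubation. Killed 1 h later and serum prepared. Serum extracted with ethyl acetate, extract evaporated under nitrogen, then assayed by radioimmunoassay using rabbit antibodies raised to PGF2α.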

[3] = system: Rattus norvegicus; assay: Inhibition of PGF2-alpha formation in po dosed rat serum after 1 hr by radioimmunoassay; format: functional
Procedure, shortened: as §1

[4] = system: Platelet; assay: Inhibition of collagen-induced platelet aggregation in human platelet-rich plasma after 5 mins; format: functional
Procedure, shortened: (§2)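 Human PRP from centrifugation (180g, 15 min, room temperature); PPP from spinning PRP at 1000g for 2 min. 1 mL PRP stirred at 1000 rpm at 37 °C in a densitometer. Compounds added in physiological saline at various concentrations and incubated 5 min. Aggregation then triggered with ADP, epinephrine hydrochloride or human mammary-gland collagen. IC50 extrapolated from % inhibition vs log concentration.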

[5] = system: Platelet; assay: Inhibition of ADP-induced platelet aggregation in human platelet-rich plasma after 5 mins; format: functional
Procedure, shortened: as §2

[6] = system: Platelet; assay: Inhibition of epinephrine hydrochloride-induced platelet aggregation in human platelet-rich plasma after 5 mins; format: functional
Procedure, shortened: as §2

[7] = system: Mus musculus; assay: Inhibition of arachidonic acid-induced diarrhea in po dosed mouse treated for 1 hr prior to arachidonic acid-challenge measured after 30 mins; format: functional
Procedure, shortened: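 Male mice, 18-20 g, given compound orally 1 h before arachidonic acid 4 mg/kg ip. Diarrhea scored 0-4 on paper towels by pellet softness and wet ring.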

[8] = system: Rattus norvegicus; assay: Toxicity in po dosed rat assessed as gastric ulcer incidence after 4 hrs; format: organism-based, Stomach; conditions: in vivo
Procedure, shortened: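 Male rats fasted 18 h with water ad libitum. Dosed orally 4 h before autopsy. Stomachs opened along the lesser curvature, everted, rinsed in saline and examined for focal petechiae.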

[9] = Toxicity in po dosed mouse; format: organism-based; conditions: in vivo
Procedure, shortened: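 Acute oral (single-dose) administration to mice; the endpoint was the LD50 in mg/kg.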

[10] = Toxicity in po dosed mouse treated for 14 days; format: organism-based; conditions: in vivo
[11] = species on record: Rattus norvegicus; assay: Toxicity in rat assessed as systemic antiinflammatory activity; format: organism-based; conditions: in vivo
[12] = species on record: Rattus norvegicus; assay: Toxicity in rat assessed as systemic analgesic activity; format: organism-based; conditions: in vivo
[13] = biological target: prostaglandin G/H synthase 1 (Bos taurus) (UniProt O62664); assay: Ratio of indomethacin IC50 to compound IC50 for prostaglandin synthetase (bovine)
[14] = Homo sapiens, Platelet, Plasma, 5 min, read-out: IC50

IC50 [4]	IC50 [5]	IC50 ([6]; platelet)	Compound	IC50 [1]	ED50 [2]	ED50 [3]	IC50 [6, 14]	ED50 [7]	ED50 [8]	LD50 [9]	LD50 at 336 h [10]	Activity [11]	Activity [12]	Ratio IC50 [13]
–	–	–	NC(=O)c1[nH]c2ccc(C(O)(C(F)(F)F)C(F)(F)F)cc2c1-c1ccccc1	7 µM	–	–	–	–	–	–	–	–	–	–
31 µM	25 µM	18 µM	CC(=O)Oc1ccccc1C(=O)O [ASPIRIN]	–	10 mg/kg	6.7 mg/kg	–	1.3 mg/kg	49 mg/kg	–	–	–	–	–
2.8 µM	0.1 µM	–	COc1ccc2c(c1)c(CC(=O)O)c(C)n2C(=O)c1ccc(Cl)cc1 [INDOMETHACIN]	–	< 1 mg/kg	< 1 mg/kg	3.2 µM	0.8 mg/kg	3 mg/kg	–	–	–	–	–

Compound	IC50 [4]	IC50 [5]	IC50 ([6]; platelet)	IC50 [1]	ED50 [2]	ED50 [3]	IC50 [6, 14]	ED50 [7]	ED50 [8]	LD50 [9]	LD50 at 336 h [10]	Activity [11]	Activity [12]	Ratio IC50 [13]
N#Cc1[nH]c2ccc(C(O)(C(F)(F)F)C(F)(F)F)cc2c1-c1ccccc1	4.2 µM	7.3 µM	–	0.5 µM	15 mg/kg	28 mg/kg	34 µM	5 mg/kg	> 250 mg/kg	> 1000 mg/kg	> 1000 mg/kg	Non-toxic	Non-toxic	2
